CCR6 antagonist: CCR6 (human) receptor antagonism; P51684; CHO-K1 CCR6 PathHunter beta-arrestin, luminescence, CCL20-stimulated; inhibition, % at 20 µM; hit rate 0.49% among 340,000; AID 493098;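 active = compounds whose inhibition of the agonist-driven luminescence signal at 20 µM reaches about 50%, limit read from the data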;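 also: cells stimulated with CCL20 at 14 nM final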
Target sequence (P51684 whole entry, looked up): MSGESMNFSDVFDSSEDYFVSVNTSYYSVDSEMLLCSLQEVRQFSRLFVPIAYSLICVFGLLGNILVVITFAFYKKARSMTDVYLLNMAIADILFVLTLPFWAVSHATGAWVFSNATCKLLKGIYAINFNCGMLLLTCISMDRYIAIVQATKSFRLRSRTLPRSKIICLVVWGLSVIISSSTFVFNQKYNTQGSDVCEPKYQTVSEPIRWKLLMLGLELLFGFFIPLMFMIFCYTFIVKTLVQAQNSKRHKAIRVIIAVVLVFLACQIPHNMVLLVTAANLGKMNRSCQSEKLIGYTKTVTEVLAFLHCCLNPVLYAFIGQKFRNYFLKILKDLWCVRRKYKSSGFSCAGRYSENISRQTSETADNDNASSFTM
EBI2 block: blocks human EBI2 receptor beta-arrestin signaling | hit rate 0.81% among 360,000 | inhibition, % at 5 µM | EBI2 beta-arrestin recruitment, luminescence, 7a,25-OHC stimulated | P32249; in the data active = inhibition above about 38%;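 also: enzyme fragment complementation signal reports receptor beta-arrestin coupling in cells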
APJ ag: activates the human apelin receptor APJ; P35414; CHO-K1 APJ PathHunter beta-arrestin, luminescence; 0% DMSO wells, 100% apelin; activation, % at 20 µM; hit rate 0.11% among 330,000; AID 2520;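 active = activation more than six SD over the plate average, tested at 20 µM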
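Test system: CHO-K1 APJ beta-arrestin complementation cell line | Compound: Single test compound dose, 20 µM final, 1% DMSO | Incubation: Compound 90 min 25 °C, reagent 1 h | Measured by: beta-gal luminescence | Read-out basis: APJ–arrestin association signal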
APJ antagonist: APJ receptor antagonism. P35414. CHO-K1 APJ beta-arrestin complementation, luminescence. inhibition, % at 20 µM. hit rate 0.32% among 330,000. AID 2521;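 active = inhibition above about 40% at 20 µM, limit read from the data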;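 also: cells challenged with 10 nM apelin-13 agonist together with compound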
CXCR6 block: CXCR6 (human) receptor inhibition; O00574; CHO-K1 PathHunter CXCR6 beta-arrestin, luminescence; inhibition, % at 20 µM; hit rate 0.36% among 360,000; in the data active = inhibition above about 34%, passing the limit was not always enough;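 also: antagonist mode with CXCL16 agonist at 10 nM final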
Target sequence (O00574 whole entry, looked up): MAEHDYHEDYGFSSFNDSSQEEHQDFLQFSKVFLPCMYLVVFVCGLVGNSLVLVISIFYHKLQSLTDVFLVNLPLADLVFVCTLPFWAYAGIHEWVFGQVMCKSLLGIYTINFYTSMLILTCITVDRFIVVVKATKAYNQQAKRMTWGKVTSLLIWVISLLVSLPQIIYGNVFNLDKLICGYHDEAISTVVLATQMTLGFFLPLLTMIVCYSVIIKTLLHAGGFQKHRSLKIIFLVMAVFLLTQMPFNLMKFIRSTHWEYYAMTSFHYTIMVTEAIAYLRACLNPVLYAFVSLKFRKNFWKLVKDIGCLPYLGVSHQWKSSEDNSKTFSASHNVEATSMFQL
EBI2 conf: confirmation of human EBI2 receptor antagonists | shares compounds with EBI2 block | EBI2 beta-arrestin luminescence, 7a,25-OHC antagonism | inhibition, % at 5 µM | hit rate 29% among 2,400 | AID 651997;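 active = inhibition of at least 50%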
EBI2 agonist: EBI2 agonism counter-screen; shares compounds with EBI2 block; EBI2-expressing cells, agonist mode, luminescence, 60 min; 0% vehicle, 100% 7α,25-dihydroxycholesterol control; activation, % at 5 µM; 2,400 tested, under 10 active; AID 652000;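 active = activation of at least 50%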
bGal cs: counter-screen for EBI2 antagonists: E. coli beta-galactosidase inhibition; AID 652176; inhibition, % at 5 µM; shares compounds with EBI2 block; hit rate 1% among 2,400; purified beta-galactosidase, luminescent Galacton Star, 15 min;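 active = replicate-average signal at least 3 plate SD below neutral wells, shown as high inhibition, flagging enzyme-inhibiting false positives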;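 also: higher means stronger loss of beta-gal luminescence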
Of the large screens only hits and unclear results are named; the others gave an inactive call (follow-up assays come after a bar, where shown). Sampled rows, rich in hits. Any-hit rate of the full collection: about 1.5%.

O=C(O)c1ccc(COc2ccc3c4c(c(=O)oc3c2)CCC4)o1	none
CCOc1cc(/C=N/NC(=O)c2nnn(-c3nonc3N)c2C)ccc1OCc1cccc(F)c1	EBI2 block 42 | EBI2 conf inactive | EBI2 agonist inactive | bGal cs inactive
O=C(/C=C/c1ccccc1)N1CCN(c2c(Cl)cccc2[N+](=O)[O-])CC1	EBI2 block 95 | EBI2 conf 91 | EBI2 agonist inactive | bGal cs inactive
CN(Cc1ccc(Cl)c(Cl)c1)C(c1cc2ccccc2o1)c1nnnn1C(C)(C)C (stereo not given)	none (no result: CCR6 antagonist, APJ ag, APJ antagonist)
Cc1cccc(OCC(=O)Nc2ccccc2N2CCCCC2)c1C	EBI2 block 43 | EBI2 conf inactive | EBI2 agonist inactive | bGal cs inactive
CCN(CC)C(=O)Oc1ccc(Cl)c2cccnc12	none
CCOC(=O)N1CCN(C(=O)COc2ccc(Cl)cc2)CC1	EBI2 block 83.4 | EBI2 conf 55.2 | EBI2 agonist inactive | bGal cs inactive
Cn1cc([C@]2(O)C(=O)Nc3ccc(Br)cc32)c2ccccc21	none (no result: CCR6 antagonist, APJ ag, APJ antagonist, CXCR6 block)
CC(=O)NCC1(c2ccccc2)CCN(CCCC(=O)c2ccc(F)cc2)CC1	none (no result: CCR6 antagonist, APJ ag, APJ antagonist)
COC(=O)c1ccc(CSc2nnc(Nc3ccc(C)cc3)s2)o1	EBI2 block 37.7 | EBI2 conf inactive | EBI2 agonist inactive | bGal cs inactive
CCOC(=O)Nc1ccc2c(CN3CCN(S(=O)(=O)c4ccc(C(C)C)cc4)CC3)cc(=O)oc2c1	EBI2 block 55 | EBI2 conf inactive | EBI2 agonist inactive | bGal cs inactive
Cn1cc(CN2CCC(C(=O)NC(c3ccc(F)cc3)c3ccc4ccccc4n3)CC2)c2ccccc21 (stereo not given)	none (no result: CCR6 antagonist, APJ ag, APJ antagonist)
Cc1cc2nc(-c3ccc(SCc4ccc(C#N)cc4)nc3)[nH]c2cc1C	EBI2 block 56 | EBI2 conf inactive | EBI2 agonist inactive | bGal cs inactive
Cc1ccc(Oc2ncc(-c3ccc(Cl)cc3)cn2)cc1	EBI2 block 90.0 | EBI2 conf 58.2 | EBI2 agonist inactive | bGal cs inactive
Cc1c(C(=O)N2CCN(CCc3ccccn3)CC2)oc2ccc(Cl)cc12	EBI2 block 54 | EBI2 conf inactive | EBI2 agonist inactive | bGal cs inactive
COc1ccc(NC(=O)C2(C)CCN2C(=O)c2ccccc2CCc2ccccc2)cc1OC (stereo not given)	none (no result: CCR6 antagonist, APJ ag, APJ antagonist)
C/C(=N\Nc1nc2ccccc2s1)c1ccc(Br)s1	none
COc1cc(C(=O)N2CCCCC2c2cc(C(=O)NCc3cccnc3)no2)cc(OC)c1C (stereo not given)	none (no result: CCR6 antagonist, APJ ag, APJ antagonist)
COc1ccc(OC)c(NC(=O)Nc2nnc([C@H]3C[C@H](O)[C@@H](CO)O3)s2)c1	none (no result: CCR6 antagonist, APJ ag, APJ antagonist)
N#Cc1ccc(OCC(=O)N2CCN(S(=O)(=O)c3cccc(Cl)c3)CC2)cc1	EBI2 block 54 | EBI2 conf inactive | EBI2 agonist inactive | bGal cs inactive
CCCCCC(=O)N1C[C@@H](n2cc(COC(=O)c3ccccc3)nn2)[C@H](O)C[C@@H]1c1ccc(C)cc1	none (no result: CCR6 antagonist, APJ ag, APJ antagonist)
CC(C)Nc1nc(NCc2ccccc2)c2sccc2n1	none (no result: CCR6 antagonist, APJ ag, APJ antagonist)
O=C(NCCC1=CCCCC1)c1cc(COc2ccc(F)cc2Cl)on1	none
O=C(/C=C/c1ccc(Cl)cc1)N(Cc1ccccc1)c1ccccn1	EBI2 block 41 | EBI2 conf inactive | EBI2 agonist inactive | bGal cs inactive
Cc1nn(Cc2ccc(Cl)cc2Cl)c(C)c1NC(=O)c1ccc(COc2cc(Cl)ccc2Cl)o1	EBI2 block 47.4 | EBI2 conf inactive | EBI2 agonist inactive | bGal cs inactive
CN(Cc1ccccc1C#N)S(=O)(=O)c1cccs1	none
CCOC(=O)CCCN(c1[nH]c(C)c(C)c1C#N)S(=O)(=O)c1ccc(C)cc1	none (no result: CCR6 antagonist, APJ ag, APJ antagonist)
O=C(Cc1ccc(Cl)cc1)Nc1ccc(-c2nnc(-c3ccco3)o2)cc1	none
CNC(=O)c1nc[nH]c1C(=O)NC	none
CC1CCCCN1C(=S)Nc1ccc(OC(F)F)cc1 (stereo not given)	EBI2 block 50 | EBI2 conf inactive | EBI2 agonist inactive | bGal cs inactive
CCOC(=O)C1(CC2CCCCO2)CCN(C(=O)Nc2cccc(SC)c2)CC1 (stereo not given)	none
COc1ccc(C2=C(N)c3ccccc3C2=O)cc1	none
CCc1ccc(OCC(=O)N2CCN(c3ccccc3F)CC2)cc1	EBI2 block 64.7 | EBI2 conf 75.5 | EBI2 agonist inactive | bGal cs inactive
CSc1cccc(NC(=O)CCc2ccccc2)c1	none
CN(C(=O)COC(=O)COc1ccc(Cl)cc1)C1CCCCC1	none
O=[N+]([O-])c1cccnc1S(=O)(=O)c1ccccc1	none
Cc1ccc(NC(=S)Nc2ccc(C(C)C)cc2)cc1S(=O)(=O)N1CCCCCC1	EBI2 block 49.6 | EBI2 conf 50.9 | EBI2 agonist inactive | bGal cs inactive
COc1ccc(-c2ccc(C(=O)Nc3cc(OC)c(OC)c(OC)c3)c3occc23)c(C)c1	none (no result: CCR6 antagonist, APJ ag, APJ antagonist)
CCOC(=O)N(C)c1c(CC)nc2c(OCc3ccc(Cl)cc3Cl)cccn12	EBI2 block 45 (no result: CCR6 antagonist, APJ ag, APJ antagonist) | EBI2 conf 77 | EBI2 agonist inactive | bGal cs inactive
O=C(Nc1ccccc1F)Nc1ccccc1N1CCCCC1	EBI2 block 53 | EBI2 conf inactive | EBI2 agonist inactive | bGal cs inactive
CCOC(=O)c1cnc(SCC(=O)Nc2cc(C(F)(F)F)ccc2N2CCOCC2)nc1N	EBI2 block 85 | EBI2 conf 86 | EBI2 agonist inactive | bGal cs inactive
COc1cccc(C(O)c2nc(-c3ccccc3)cs2)c1 (stereo not given)	none (no result: CCR6 antagonist, APJ ag, APJ antagonist)
O=C(COc1ccc2ccccc2c1)N1CCN(C(=O)c2cccnc2)CC1	EBI2 block 78 | EBI2 conf 64 | EBI2 agonist inactive | bGal cs inactive
Cc1ccc(S(=O)(=O)N2C[C@H]3C(=O)C[C@@H](c4ccc(Cl)cc4)N(S(=O)(=O)c4ccc(C)cc4)[C@H]3C[C@H]2c2ccc(Cl)cc2)cc1	none (no result: CCR6 antagonist, APJ ag, APJ antagonist)
COC(=O)[C@]12CCCCC=C1N(CCC1=CCCCC1)C(=O)[C@H](CC(=O)N1CCC(c3ccccc3)CC1)C2	none (no result: CCR6 antagonist, APJ ag, APJ antagonist)
Cc1ccc(CNC(=O)C2CCN(S(=O)(=O)c3ccc(Br)s3)CC2)cc1	EBI2 block 91.9 | EBI2 conf 61.2 | EBI2 agonist inactive | bGal cs inactive

Screening data as filed in PubChem BioAssay.
